Most compounds without a hit are left out; they make up all but 2.2% or so of the library.
APP transl inh: APP translation inhibition. SH-SY5Y APP 5'UTR-luciferase reporter, luminescence. inhibition, % at 2 µM. 190,000 tested, 0.82% active. AID 1285;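 active = inhibition above a set limit, derived from the sample mean plus 3 SD, cut at about 45% in these data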
MT stabilizer: stabilizes microtubules in HeLa cells | HeLa tubulin immunostaining HCS, 24 h; share of cells brighter than vehicle mean+2SD | % tubulin-high responders, % at 10 µM | 200,000 tested, 0.83% active;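 active = plate Z-score above 3 for both tubulin-high and condensed-nucleus cell shares, with cell loss under 80%, at 10 µM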;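 also: anti alpha tubulin signal scored within the nucleus-defined area of each cell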
BaF3 tox: reduces parental Ba/F3 cell viability, JAK2V617F counter-screen | inhibition, % at 5.6 µM | 220,000 tested, 1.1% active | AID 1486 | CellTiter-Glo ATP luminescence;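 active = inhibition above a per-campaign cutoff, the mean inhibition of all tested compounds plus 3 SD, cut at about 27% in these data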;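 also: 0% = DMSO wells and 100% = JAK Inhibitor I control wells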
bCat nuc transl: alters nuclear translocation of beta-catenin in HeLa cells | immunofluorescence imaging | nuclear translocation activity, % at 5 µM | 190,000 tested, 0.3% active | AID 1665;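 active = nuclear translocation activity above 50% at 5 µM, with a well cell count of 50 or more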;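 also: per-cell ratio of nuclear to cytoplasmic median beta-catenin stain intensity; plate controls were DMSO negative control for no effect and GSK-3 inhibitor IX positive control for full effect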
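Test system: HeLa cells, endogenous beta-catenin; Compound: single 5 µM dose plus 0.02–20 µM confirmation series; Times: compound exposure 24 h at 37°C; Signal: fluorescence imaging of beta-catenin antibody stain plus DAPI; Read-out: % activation, nuclear-to-cytoplasmic median beta-catenin signal ratio per cell.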
IEC-6 tox: counter-screen for KLF5 inhibitors: cytotoxicity in IEC-6 cells; IEC-6 cytotoxicity, luminescence viability; inhibition, % at 5 µM; 290,000 tested, 0.78% active; AID 1825; in the data active = inhibition above about 22%;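 also: 0% = plate median of test compound wells and 100% = cytotoxic reference compound wells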
Ba/F3 V617F tox: reduce viability of Ba/F3 cells dependent on JAK2V617F; inhibition, % at 5.6 µM; Ba/F3 EpoR-JAK2V617F viability, ATP luminescence; 220,000 tested, 1.1% active;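 active = inhibition above the campaign mean plus 3 SD over all tested compounds, cut at about 24% in these data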;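 also: cytokine-independent growth of Ba/F3 cells driven by EpoR plus mutant JAK2; 0% = DMSO-treated cells and 100% = JAK inhibitor I control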
Active calls of the source: *; . = no result given.

SMILES	APP transl inh	MT stabilizer	BaF3 tox	bCat nuc transl	IEC-6 tox	Ba/F3 V617F tox
CCCCN(C)CCNC(=O)c1cc2c(-c3cccc(OC)c3)nn(C)c2s1	.	.	.	.	9	.
COc1ccc(NS(=O)(=O)c2cc(NC(=O)c3cc(F)c(F)c(F)c3F)ccc2N2CCCC2)cc1	.	.	-8	0	8	-4
CCOC(=O)C1CCCN(Cc2cc(=O)oc3cc(C)ccc23)C1 (centres undefined)	-25	3	4	-1	-10	0
CCN(CC)c1ccc(/C=N/NC(=O)c2ccc(Br)o2)cc1	-96	33*	5	.	-1	2
Cc1c(Cl)cccc1N1C(=O)c2ccccc2C1=O	68*	3	3	-1	1	1
CCOc1cc(C(=S)N2CCOCC2)cc(Br)c1OS(=O)(=O)c1ccccc1	.	.	.	.	-4	.
CC1CCC(C(C)C)C(OC(=O)Cn2c(-c3ccc(Cl)cc3)[n+](C)c3ccccc32)C1 (centres undefined)	.	.	95*	0	8	99*
Cc1ccc(/C=C/C(=O)N2CCc3ccccc32)o1	-168	10*	2	.	-5	2
COc1cccc(CN2CC(C(=O)NCc3ccc(Cl)s3)CCC2=O)c1 (centres undefined)	.	.	.	.	8	.
Cc1ccc(S(=O)(=O)N2CCCCC2C(=O)N(C)c2ccccc2)cc1 (centres undefined)	.	.	.	.	1	.
CC(=O)Nc1cccc(OCC(=O)NS(=O)(=O)c2ccc(Cl)cc2)c1	-12	1	0	-2	2	-5
CCN(CC)c1nc(C#N)cc(-c2ccc(OC)cc2)n1	36	63*	1	-6	4	-3
CCc1ccc(S(=O)(=O)Nc2cc(SCC(=O)O)c(O)c3ccccc23)cc1	6	3	6	1	5	-2
CCOc1ccc(-c2cc(CCCC(=O)N3CCN(c4ccc(OC)cc4)CC3)no2)cc1	11	7	5	1	-2	-3
O=C(NCCN1CCOCC1)/C(=C\c1ccc(F)cc1)NC(=O)c1ccccc1	.	.	.	.	7	.
COc1cc(OC)cc(-c2cc3nc(C)c(CCC(=O)O)c(C)n3n2)c1	78*	8	4	.	-10	-2
COc1cccc(/C=C/C(=O)c2ccc(NC3=NCCCS3)cc2)c1	-24	16*	1	10	8	-3
Cc1nc(SCC(=O)NCc2ccco2)c2c3c(sc2n1)CCCC3	-1	7	3	-1	10	2
COC(=O)c1cccc(NC(=O)CSc2nnc(C)o2)c1	.	.	.	.	-4	.
Cc1nc(N2CCCCC2)c2c(C)c(C(=O)Nc3ccc4c(c3)OCCO4)sc2n1	.	.	.	.	2	.
COc1ccc2cc(C(=O)N3CCCC(Nc4ccc(F)cc4)C3)n(C)c2c1 (centres undefined)	.	.	.	.	3	.
COc1ccc(/C=N/NC(=O)c2cccnc2)cc1CSc1nc2ccccc2s1	54*	13	8	153*	21	5
CN(C)c1cc[n+](CC(=O)N2CCCc3ccccc32)cc1	2	5	63*	2	2	52*
O=C(Nc1ccc(Cl)cc1)NC1CCCc2ccccc21 (centres undefined)	-5	30*	2	.	5	-3
O=C(COc1ccccc1)Nc1c2c(nn1-c1ccccc1)CS(=O)C2 (centres undefined)	.	.	.	.	0	.
SMILES	APP transl inh	MT stabilizer	BaF3 tox	bCat nuc transl	IEC-6 tox	Ba/F3 V617F tox
CC1C/C(=C/c2ccco2)C(=O)/C(=C/c2ccco2)C1 (centres undefined)	1	4	2	-1	-4	1
Cc1cc(C)c2nc3sc(C(=O)N4CCOCC4)c(N)c3cc2c1	.	.	-2	72*	3	-5
CCc1n(CC(O)COCc2ccccc2)c2ccccc2[n+]1C (centres undefined)	-7	3	49*	1	-3	38*
O=c1cc(-c2ccccc2)[nH]c2nc3ccccc3n12	-116	44*	8	1	13	5
O=C(NCCCNC(=O)c1cnccn1)c1cccc(F)c1	.	.	.	.	1	.
CCOc1ccc(-c2n[nH]c(C)c2-c2ccccc2OC)c(O)c1	-15	27*	3	3	5	2
Cn1cc(C(C[N+](=O)[O-])c2ccccc2)c2ccccc21 (centres undefined)	.	.	.	.	18	.
Cc1cc(-n2c(C)cc(C(=O)CSc3ncnc4ccccc34)c2C)no1	4	3	51*	1	5	44*
O=c1cc(-c2ccccc2)[nH]c2ccccc12	94*	32*	79*	193*	84*	82*

Compound activity as filed in PubChem.
